Reference: ChEMBL document CHEMBL4118253, “Expedient synthesis and biological evaluation of alkenyl acyclic nucleoside phosphonate prodrugs” (Bioorg Med Chem, 2018)

How the values were obtained:
Human alphaherpesvirus 1 [1] = experiment: Antiviral activity against Herpes simplex virus 1 KOS infected in HEL cells assessed as inhibition of virus-induced cytopathicity; format: functional, organism-based; settings: Human alphaherpesvirus 1, KOS
Human alphaherpesvirus 2 = experiment: Antiviral activity against Herpes simplex virus 2 G infected in HEL cells assessed as inhibition of virus-induced cytopathicity; format: functional, organism-based; settings: Human alphaherpesvirus 2, strain G
Human alphaherpesvirus 1 [2] = experiment: Antiviral activity against acyclovir-resistant thymidine kinase deficient Herpes simplex virus 1 KOS infected in HEL cells assessed as inhibition of virus-induced cytopathicity; format: functional, organism-based; settings: Human alphaherpesvirus 1, KOS
Vaccinia virus = experiment: Antiviral activity against Vaccinia virus infected in HEL cells assessed as inhibition of virus-induced cytopathicity; format: functional, organism-based; settings: Orthopoxvirus vaccinia
Human adenovirus 2 = experiment: Antiviral activity against Adenovirus 2 infected in HEL cells assessed as inhibition of virus-induced cytopathicity; format: functional, organism-based; settings: Human mastadenovirus C
Human coronavirus 229E = experiment: Antiviral activity against Human coronavirus 229E infected in HEL cells assessed as inhibition of virus-induced cytopathicity; format: functional, organism-based
Human respirovirus 3 = experiment: Antiviral activity against Parainfluenza virus 3 infected in human HeLa cells assessed as inhibition of virus-induced cytopathicity; format: functional, organism-based; settings: Human respirovirus 3, HeLa
[3] = test system: Mammalian orthoreovirus 1; experiment: Antiviral activity against Reovirus-1 infected in human HeLa cells assessed as inhibition of virus-induced cytopathicity; format: functional, organism-based; settings: Mammalian orthoreovirus 1, HeLa
[4] = test system: Vesicular stomatitis virus; experiment: Antiviral activity against Vesicular stomatitis virus infected in human HeLa cells assessed as inhibition of virus-induced cytopathicity; format: functional, organism-based
[5] = test system: Respiratory syncytial virus; experiment: Antiviral activity against Respiratory syncytial virus infected in human HeLa cells assessed as inhibition of virus-induced cytopathicity; format: functional, organism-based
Influenza A virus [6] = experiment: Antiviral activity against Influenza A virus H1N1 infected in MDCK cells assessed as inhibition of virus-induced cytopathicity by MTS assay; format: functional, organism-based
Influenza A virus H3N2 [7] = experiment: Antiviral activity against Influenza A virus H3N2 infected in MDCK cells assessed as inhibition of virus-induced cytopathicity by MTS assay; format: functional, organism-based
Influenza B virus [8] = experiment: Antiviral activity against Influenza B virus infected in MDCK cells assessed as inhibition of virus-induced cytopathicity by MTS assay; format: functional, organism-based
Human alphaherpesvirus 3 [9] = experiment: Antiviral activity against thymidine kinase expressing Varicella-Zoster virus infected in HEL cells assessed as reduction in virus plaque formation; format: functional, organism-based; settings: Human alphaherpesvirus 3, HEL
Human alphaherpesvirus 3 [10] = experiment: Antiviral activity against thymidine kinase deficient Varicella-Zoster virus infected in HEL cells assessed as reduction in virus plaque formation; format: functional, organism-based; settings: Human alphaherpesvirus 3, HEL
Human betaherpesvirus 5 [11] = experiment: Antiviral activity against Human cytomegalovirus AD169 infected in HEL cells assessed as inhibition of virus-induced cytopathicity; format: functional, organism-based; settings: Human betaherpesvirus 5, AD169, HEL
Human betaherpesvirus 5 [12] = experiment: Antiviral activity against Human cytomegalovirus Davis infected in HEL cells assessed as inhibition of virus-induced cytopathicity; format: functional, organism-based; settings: Human betaherpesvirus 5, Davis
[13] = Cytotoxicity against HEL cells assessed as alteration of cell morphology by microscopic analysis; format: cell-based; settings: human
In short: (§1)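 The value is the minimal cytotoxic concentration (MCC), the lowest concentration that causes a microscopically visible change in cell morphology. It was read in the same HEL or Vero cell cultures used for the antiviral tests.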

Sindbis virus = experiment: Antiviral activity against Sindbis Virus infected in African green monkey Vero cells assessed as inhibition of virus-induced cytopathicity; format: functional, organism-based
Coxsackievirus B4 = experiment: Antiviral activity against Coxsackie virus B4 infected in African green monkey Vero cells assessed as inhibition of virus-induced cytopathicity; format: functional, organism-based; settings: Enterovirus B
Punta Toro virus = experiment: Antiviral activity against Punta Toro virus infected in African green monkey Vero cells assessed as inhibition of virus-induced cytopathicity; format: functional, organism-based
Yellow fever virus = experiment: Antiviral activity against Yellow fever virus infected in African green monkey Vero cells assessed as inhibition of virus-induced cytopathicity; format: functional, organism-based
[14] = Cytotoxicity against African green monkey Vero cells assessed as alteration of cell morphology by microscopic analysis; format: cell-based; settings: chlorocebus sabaeus; in short: as §1
[15] = Cytotoxicity against human HeLa cells assessed as alteration of cell morphology by microscopic analysis; format: cell-based
[16] = Cytotoxicity against MDCK cells assessed as alteration of cell morphology by microscopic analysis; format: cell-based, Canis lupus familiaris; settings: dog
Influenza A virus [17] = experiment: Antiviral activity against Influenza A virus H1N1 infected in MDCK cells assessed as inhibition of virus-induced visual cytopathicity; format: functional, organism-based
Influenza A virus H3N2 [18] = experiment: Antiviral activity against Influenza A virus H3N2 infected in MDCK cells assessed as inhibition of virus-induced visual cytopathicity; format: functional, organism-based
Influenza B virus [19] = experiment: Antiviral activity against Influenza B virus infected in MDCK cells assessed as inhibition of virus-induced visual cytopathicity; format: functional, organism-based
[20] = Half life in human serum by 31P NMR analysis; format: ADME, cell-free
[21] = Half life in rat serum by 31P NMR analysis; format: ADME, cell-free

Row | SMILES | EC50 (Human alphaherpesvirus 1 [1]) | EC50 (Human alphaherpesvirus 2) | EC50 (Human alphaherpesvirus 1 [2]) | EC50 (Vaccinia virus) | EC50 (Human adenovirus 2) | EC50 (Human coronavirus 229E) | EC50 (Human respirovirus 3) | EC50 [3] | EC50 [4] | EC50 [5] | EC50 (Influenza A virus [6]) | EC50 (Influenza A virus H3N2 [7]) | EC50 (Influenza B virus [8]) | EC50 (Human alphaherpesvirus 3 [9]) | EC50 (Human alphaherpesvirus 3 [10]) | EC50 (Human betaherpesvirus 5 [11]) | EC50 (Human betaherpesvirus 5 [12]) | MCC [13] | EC50 (Sindbis virus) | EC50 (Coxsackievirus B4) | also measured
1 | C/C(=C\CP(=O)(N[C@@H](C)C(=O)OCc1ccccc1)Oc1cccc2c1CCCC2)Cn1cc(C)c(=O)[nH]c1=O (stereo not given in full) | > 100 µM | > 100 µM | > 100 µM | > 100 µM | > 100 µM | > 100 µM | > 100 µM | > 100 µM | > 100 µM | > 100 µM | > 100 µM | > 100 µM | > 100 µM | 50.2 µM | 47.2 µM | > 100 µM | > 100 µM | > 100 µM | > 100 µM | > 100 µM | EC50 (Punta Toro virus): > 100 µM; EC50 (Yellow fever virus): > 100 µM; MCC [14]: ≥ 100 µM; MCC [15]: ≥ 100 µM; MCC [16]: > 100 µM; EC50 (Influenza A virus [17]): > 100 µM; EC50 (Influenza A virus H3N2 [18]): > 100 µM; EC50 (Influenza B virus [19]): > 100 µM
2 | C/C(=C\CP(=O)(N[C@@H](C)C(=O)OC(C)C)Oc1ccccc1)Cn1cc(C)c(=O)[nH]c1=O (stereo not given in full) | > 100 µM | > 100 µM | > 100 µM | > 100 µM | > 100 µM | > 100 µM | > 100 µM | > 100 µM | > 100 µM | > 100 µM | > 100 µM | > 100 µM | > 100 µM | 76.5 µM | > 100 µM | > 100 µM | > 100 µM | > 100 µM | > 100 µM | > 100 µM | EC50 (Punta Toro virus): > 100 µM; EC50 (Yellow fever virus): > 100 µM; MCC [14]: ≥ 20 µM; MCC [15]: ≥ 20 µM; MCC [16]: > 100 µM; EC50 (Influenza A virus [17]): > 100 µM; EC50 (Influenza A virus H3N2 [18]): > 100 µM; EC50 (Influenza B virus [19]): > 100 µM
3 | C/C(=C\CP(=O)(N[C@@H](C)C(=O)OCc1ccccc1)Oc1cccc2c1CCCC2)Cn1ccc(=O)[nH]c1=O (stereo not given in full) | > 100 µM | > 100 µM | > 100 µM | > 100 µM | > 100 µM | > 100 µM | > 100 µM | > 100 µM | > 100 µM | > 100 µM | > 100 µM | > 100 µM | > 100 µM | 55.7 µM | 52.5 µM | > 100 µM | > 100 µM | > 100 µM | > 100 µM | > 100 µM | EC50 (Punta Toro virus): > 100 µM; EC50 (Yellow fever virus): > 100 µM; MCC [14]: ≥ 100 µM; MCC [15]: ≥ 100 µM; MCC [16]: > 100 µM; EC50 (Influenza A virus [17]): > 100 µM; EC50 (Influenza A virus H3N2 [18]): > 100 µM; EC50 (Influenza B virus [19]): > 100 µM
4 | C/C(=C/CP(=O)(N[C@@H](C)C(=O)OC(C)C)Oc1cccc2ccccc12)Cn1cc(C)c(=O)[nH]c1=O (stereo not given in full) | > 100 µM | > 100 µM | > 100 µM | > 100 µM | > 100 µM | > 100 µM | > 100 µM | > 100 µM | > 100 µM | > 100 µM | > 100 µM | > 100 µM | > 100 µM | 39.9 µM | 41.6 µM | > 20 µM | 44.7 µM | 100 µM | > 100 µM | > 100 µM | EC50 (Punta Toro virus): > 100 µM; EC50 (Yellow fever virus): > 100 µM; MCC [14]: ≥ 20 µM; MCC [15]: ≥ 20 µM; MCC [16]: 100 µM; EC50 (Influenza A virus [17]): > 100 µM; EC50 (Influenza A virus H3N2 [18]): > 100 µM; EC50 (Influenza B virus [19]): > 100 µM
5 | C/C(=C\CP(=O)(N[C@@H](C)C(=O)OC(C)C)Oc1cccc2c1CCCC2)Cn1cc(C)c(=O)[nH]c1=O (stereo not given in full) | > 100 µM | > 100 µM | > 100 µM | > 100 µM | > 100 µM | > 100 µM | > 100 µM | > 100 µM | > 100 µM | > 100 µM | > 100 µM | > 100 µM | > 100 µM | 58.5 µM | 53.5 µM | > 100 µM | > 20 µM | > 100 µM | > 100 µM | > 100 µM | EC50 (Punta Toro virus): > 100 µM; EC50 (Yellow fever virus): > 100 µM; MCC [14]: ≥ 20 µM; t1/2 [20]: > 12 h; t1/2 [21]: > 12 h; MCC [15]: ≥ 20 µM; MCC [16]: > 100 µM; EC50 (Influenza A virus [17]): > 100 µM; EC50 (Influenza A virus H3N2 [18]): > 100 µM; EC50 (Influenza B virus [19]): > 100 µM
6 | C/C(=C\CP(=O)(N[C@@H](C)C(=O)OC(C)C)Oc1cccc2ccccc12)Cn1ccc(=O)[nH]c1=O (stereo not given in full) | > 100 µM | > 100 µM | > 100 µM | > 100 µM | > 100 µM | > 100 µM | > 100 µM | > 100 µM | > 100 µM | > 100 µM | > 100 µM | > 100 µM | > 100 µM | 20 µM | > 100 µM | > 100 µM | > 100 µM | > 100 µM | > 100 µM | > 100 µM | EC50 (Punta Toro virus): > 100 µM; EC50 (Yellow fever virus): > 100 µM; MCC [14]: > 100 µM; MCC [15]: > 100 µM; MCC [16]: > 100 µM; EC50 (Influenza A virus [17]): > 100 µM; EC50 (Influenza A virus H3N2 [18]): > 100 µM; EC50 (Influenza B virus [19]): > 100 µM
